One data set concerns NCI-H1975. Description: Antitumor activity against human NCI-H1975 cells xenografted in SCID nude mouse assessed as tumor growth inhibition at 30 mg/kg, po qd after 14 days. The following applies: NCI-H1975, 336 h, read-out: TGI. It is filed as functional. The method, boiled down:
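SCID mice (6 weeks) were given H1975 cells subcutaneously in the right flank at 2 × 10^6 per mouse. At 200−300 mm3, n = 5 per group were randomized to daily oral vehicle or compound at 10 or 30 mg/kg for 14 days. Vehicle: 1% DMSO, 5% EtOH, 15% castor oil, 79% H2O. Tumors (W²·L/2) and body weight were measured every other day; TGI was calculated against vehicle controls.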
In general terms: In xenograft studies the graft and the host belong to different species.

Data set [1] in a line: Antiproliferative activity against human H1299 cells expressing wild-type EGFR after 72 hrs by MTS assay. Format: cell-based. The following applies: NCI-H1299, 72 h. The method, boiled down:
(§1)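 MTS proliferation assay: cells exposed to compound for 72 h at six concentrations (0.1 nM to 10 μM), each concentration run six times. Cell number per line set to give an absorbance of 0.5–1.2 at […]. IC50 from a nonlinear sigmoidal dose–response fit. Values are means of at least three independent experiments.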
A general note: Formazan colour is commonly taken as a measure of viable cells.

Data set [2] can be described thus: Antiproliferative activity against human 95-D cells expressing wild-type EGFR after 72 hrs by MTS assay. It is filed as cell-based. The gist of the method: as §1
Data set [3] concerns the target Epithelial discoidin domain-containing receptor 1 (Homo sapiens) (UniProt Q08345). Briefly: Binding affinity to DDR1 (unknown origin).
The target of data set [4] is Tyrosine-protein kinase Blk (Homo sapiens) (UniProt P51451). Description: Binding affinity to BLK (unknown origin).
Data set [5] can be described thus: Clearance in Sprague-Dawley rat at 25 mg/kg, po by LC/MS analysis. Format: ADME, organism-based. On the set-up: dose 25 mg/kg, route oral. The following applies: in vivo. The gist of the method:
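Male Sprague-Dawley rats (180−220 g), n = 4 per route, single iv dose 5 mg/kg or oral gavage 25 mg/kg. Vehicle was 2% DMSO, 4% EtOH, 4% castor oil, 90% H2O. Orbital sinus blood was taken from 2 min to 72 h into heparinized tubes. Plasma levels were measured by LC/MS with propranolol internal standard and analysed by pharmacokinetic modelling.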

We go through 1 compound from ChEMBL document CHEMBL3085739, “Design, synthesis, and biological evaluation of 2-oxo-3,4-dihydropyrimido[4,5-d]pyrimidinyl derivatives as new irreversible epidermal growth factor receptor inhibitors with improved pharmacokinetic properties” (J Med Chem, 2013).

Active and inactive are the calls of the source. The rule behind the calls is not given here.

Chain of Epithelial discoidin domain-containing receptor 1 (Homo sapiens) (Q08345 whole entry, the tested form may be a part): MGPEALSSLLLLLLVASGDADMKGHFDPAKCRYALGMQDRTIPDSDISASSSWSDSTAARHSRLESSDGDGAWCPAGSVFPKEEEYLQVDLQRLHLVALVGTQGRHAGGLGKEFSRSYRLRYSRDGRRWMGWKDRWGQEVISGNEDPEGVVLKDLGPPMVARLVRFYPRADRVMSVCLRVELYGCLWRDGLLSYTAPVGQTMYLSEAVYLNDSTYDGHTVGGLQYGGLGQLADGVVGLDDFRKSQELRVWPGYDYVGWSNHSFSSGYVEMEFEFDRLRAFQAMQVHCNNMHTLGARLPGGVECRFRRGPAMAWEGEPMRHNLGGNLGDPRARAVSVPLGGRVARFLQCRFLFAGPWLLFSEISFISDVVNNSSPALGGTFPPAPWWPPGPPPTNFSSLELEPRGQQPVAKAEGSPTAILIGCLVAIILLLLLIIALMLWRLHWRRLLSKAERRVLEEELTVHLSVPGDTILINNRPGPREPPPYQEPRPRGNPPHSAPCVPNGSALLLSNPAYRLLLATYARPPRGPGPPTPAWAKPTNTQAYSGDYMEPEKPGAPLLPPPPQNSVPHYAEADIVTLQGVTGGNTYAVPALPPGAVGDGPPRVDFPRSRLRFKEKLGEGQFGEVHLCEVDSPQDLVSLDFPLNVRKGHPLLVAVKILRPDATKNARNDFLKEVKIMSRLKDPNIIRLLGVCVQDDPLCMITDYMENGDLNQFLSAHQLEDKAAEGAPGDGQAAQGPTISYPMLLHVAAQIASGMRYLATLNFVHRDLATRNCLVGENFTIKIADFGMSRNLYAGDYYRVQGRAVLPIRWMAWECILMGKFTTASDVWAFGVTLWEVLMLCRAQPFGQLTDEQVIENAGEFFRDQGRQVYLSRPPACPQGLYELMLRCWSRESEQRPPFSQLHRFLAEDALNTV
Chain of Tyrosine-protein kinase Blk (Homo sapiens) (P51451 2-505 limits assumed): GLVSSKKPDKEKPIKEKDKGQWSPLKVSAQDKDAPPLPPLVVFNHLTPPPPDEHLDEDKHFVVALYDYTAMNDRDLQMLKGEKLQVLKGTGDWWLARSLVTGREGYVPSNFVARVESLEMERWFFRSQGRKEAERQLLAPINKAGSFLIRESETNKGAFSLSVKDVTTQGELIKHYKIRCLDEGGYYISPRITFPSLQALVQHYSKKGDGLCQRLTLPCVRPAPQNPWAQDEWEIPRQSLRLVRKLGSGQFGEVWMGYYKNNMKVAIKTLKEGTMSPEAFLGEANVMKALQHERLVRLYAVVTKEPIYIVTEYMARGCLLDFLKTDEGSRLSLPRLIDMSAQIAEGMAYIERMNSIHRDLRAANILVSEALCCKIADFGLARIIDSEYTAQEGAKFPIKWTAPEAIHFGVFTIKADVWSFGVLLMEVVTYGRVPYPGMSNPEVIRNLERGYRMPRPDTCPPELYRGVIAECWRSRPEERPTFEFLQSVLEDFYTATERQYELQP

As for `C=CC(=O)N1CC[C@H](N2C(=O)N(c3ccccc3)Cc3cnc(Nc4ccc(N5CCN(C)CC5)c(C)c4)nc32)C1`, the inhibition in vivo at 30 mg/kg with NCI-H1975 was found to be 56.8%. Also, the values for the IC50 in data set [1] and in data set [2] were 5.1 µM and 4 µM, respectively. Moreover, the result in data set [3] and in data set [4] was Active. The CL/F (in general, the apparent clearance, not corrected for the fraction that reaches the circulation) in data set [5] was 167 mL/min/kg.
